STAT3 act = activators of IL-6 induced STAT3 signaling. hit rate 0.91% among 190,000. U3A cells, IL-6 STAT3-luciferase reporter, luminescence; 100% = signal with IL-6 EC80 alone. activation (% of control), % at 5.6 µM. AID 871;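 active means activation above the screen-wide mean of compound activation plus 3 SD, cut at about 130% in these data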;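 further: 0% = background luminescence of wells with medium and substrate only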
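Test system: Human STAT1-deficient U3A cells with stable STAT3-luciferase reporter | Also added: Interleukin-6, 33 ng/mL | Timing: Compound pre-incubation 1 h before IL-6, then 6 h stimulation at 37 °C | Technique: Luciferase reporter luminescence | Read-out: Percent of IL-6-only median luminescence | Benchmarks: IL-6-only wells as 100% reference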
STAT3 inh = reduces IL-6 driven STAT3 reporter signal; U3A cells, IL-6 STAT3-luciferase reporter, luminescence; host cell line lacks STAT1; inhibition, % at 5.5 µM; hit rate 0.89% among 190,000;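 active means inhibition above the mean inhibition across all screened compounds plus 3 SD, cut at about 44% in these data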;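 further: 0% = DMSO only wells and 100% = 100 µM nifuroxazide control wells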
HSP90 refold inh = HSP90 refolding inhibition in rabbit reticulocyte lysate. luciferase refolding luminescence, 3 h. inhibition, % at 5.6 µM. hit rate 0.91% among 290,000;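 active means inhibition above the screen-wide mean plus 3 SD, computed separately per campaign, cut at about 16% in these data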;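 further: 0% = DMSO wells and 100% = 60 µM geldanamycin wells; inhibitors lower the luminescence because luciferase stays unfolded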
STAT1 blocker = STAT1 signaling inhibition; NIH 3T3 STAT1-luciferase reporter, IFN-gamma, luminescence; hit rate 0.35% among 200,000; inhibition, % at 5.5 µM; AID 920;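 active means inhibition above a set limit, the mean inhibition across all tested compounds plus 3 SD, cut at about 34% in these data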;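 further: 0% = IFN-gamma with DMSO and 100% = IFN-gamma with 300 µM nifuroxazide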
The depositor's hits bear a star; . = not tested or not shown. Most compounds without a hit are left out; they make up all but 2% or so of the library.

SMILES | STAT3 act | STAT3 inh | HSP90 refold inh | STAT1 blocker
Cc1sc2ncnc(NCCCn3ccnc3)c2c1C | 102.6 | 5.9 | 1.0 | 2.6
COc1ccc(NC(=S)Nc2ncccc2C)cc1OC | 86.1 | 22.5 | -1.5 | -35.5
COc1cc(OC)cc(C(=O)Nn2cc(C(=O)Nc3ccccc3F)c3ccccc3c2=O)c1 | 134.1* | -46.0 | 5.1 | 19.5
Cc1cc(C(=O)CN2C(=O)C3CC=CCC3C2=O)c(C)n1-c1ccccc1 (configuration not stated) | 90.1 | 17.8 | 9.0 | -42.7
CCN=C1NN=C(c2ccc(C)cc2)CS1 | 49.4 | 65.8* | 0.3 | 15.9
COc1cccc(-c2nc(NC(C)C)c3ccccc3n2)c1O | 134.0* | -34.5 | 2.1 | 1.8
CCOC(=O)c1sc(=NC(=O)c2ccco2)n(C)c1C | 142.8* | -47.5 | -2.0 | -32.8
O/C(=C\c1nc2ccccc2nc1/C=C(\O)c1ccccc1)c1ccccc1 | 145.4* | -39.4 | 2.4 | -39.1
Cc1ccc(C(=O)Nc2ccc3cn[nH]c3c2)cc1S(=O)(=O)N1CCOCC1 | 141.9* | -40.3 | -0.2 | -31.6
O=C(CNC(=O)c1ccccc1)OCc1nc2ccccc2s1 | 135.9* | -40.5 | -1.3 | -43.3
COc1ccc(N2CCN(CCCNC(=O)C3CCC(CNc4nc(=S)[nH]c5ccccc45)CC3)CC2)cc1 (configuration not stated) | 81.8 | 23.5 | 3.0 | 23.1
CCCCN1C=CC(=C2C(=O)c3ccccc3C2=O)C=C1 | 10.0 | 112.2* | 83.3* | 94.5*
CC(=O)Nc1ccc(NC(=O)C2CCN(C(=O)NC3CCCCC3)CC2)cc1 | . | . | -3.0 | .
COc1ccccc1C(=O)N/C(=N/c1nc(C)cc(C)n1)Nc1ccccc1 | . | . | -2.2 | .
O=C(Cn1cnc([N+](=O)[O-])c1)Nc1ccccc1C(F)(F)F | . | . | 2.1 | .
O=C(Nc1nc2ccc(F)cc2s1)c1ccccn1 | 21.8 | 95.5* | 56.5* | 69.7*
Cc1ccc(C=Nc2ccccc2C(N)=O)o1 | 97.3 | 3.4 | 0.8 | -39.5
CCN1CCC(N2CCN(c3ccccc3OC)CC2)CC1 | . | . | -4.3 | .
COc1cc(OC)cc(-c2cc3nc(C)c(CCC(=O)NC(C)CCc4ccco4)c(C)n3n2)c1 (configuration not stated) | 101.3 | 4.5 | -0.5 | -1.3
COC(=O)c1cc(NC(=O)Cc2cccs2)cc(C(=O)OC)c1 | . | . | 0.8 | .
Cc1nn(-c2ccccc2)c(Cl)c1/C=N/NC(=O)c1ccn[nH]1 | . | . | 16.8* | .
CSCCC(NC(=O)c1ccccc1)C(=O)N/N=C(\C)Cc1ccccc1 (configuration not stated) | . | . | -5.1 | .
C[C@H](NC(=O)c1ccco1)C(=O)NCCc1ccc(S(N)(=O)=O)cc1 | . | . | 2.5 | .
Cc1ccc(C(=O)OCC(=O)c2c[nH]c3ccccc23)cc1 | 133.0* | -33.6 | 0.1 | -28.9
CCc1c(C)nc(SCC(=O)c2cccs2)c(C#N)c1C | 149.4* | -50.2 | 0.4 | -39.9
SMILES | STAT3 act | STAT3 inh | HSP90 refold inh | STAT1 blocker
O=C1CNC(=S)N1c1nc2ccccc2s1 | . | . | -1.3 | .
COc1cc(OC)cc(-c2cc3nc(C)c(CCC(=O)O)c(C)n3n2)c1 | 31.0 | 87.6* | 24.6* | 53.5*
O=C(OCC(=O)c1c[nH]c2ccccc12)c1ccc([N+](=O)[O-])s1 | 135.2* | -34.4 | -1.2 | 12.8
COc1ccc(N2C(=O)C3CCCN3C2c2ccccc2OC)cc1 (configuration not stated) | 97.2 | 11.8 | 1.9 | 7.5
CS(=O)(=O)c1ccc(S(=O)CC(=O)Oc2ccc(Cl)cc2)c([N+](=O)[O-])c1 (configuration not stated) | 134.6* | -37.7 | 0.1 | 3.0
Brc1ccc(-c2nnc(-c3cccnc3)c3conc23)cc1 | 134.3* | -36.9 | 4.9 | -1.8
CCCc1nc2sc3ccccc3c(=O)c2c(=O)n1Cc1ccco1 | 147.4* | -50.3 | 3.3 | 4.3
Cc1[nH]n(-c2ccccc2)c(=O)c1/C=C1\C=NN=C1c1ccccc1 | . | . | 10.1 | .
N#C/C(=C\c1ccc(OCc2ccc(C(=O)O)cc2)cc1)C(=O)N1CCOCC1 | 24.1 | 89.1* | 72.6* | 69.2*
Cc1ccc(-n2nc(C)cc2Nc2ncc(Cl)cc2Cl)cc1 | 134.5* | -47.8 | -5.3 | 4.4
Cc1ccc(C)c(N(CC(=O)NC2CCCC2)C(=O)CCC(=O)Nc2cc(C)on2)c1 | . | . | -0.8 | .
COc1ccc(-c2ncn(CCC#N)c2[N+](=O)[O-])cc1 | 98.8 | 6.3 | -0.4 | 1.4
O=C(Nc1nnc(CCc2ccccc2)s1)c1ccccc1F | . | . | -1.0 | .
CCOc1ccc(C(C(=O)NCC2CCCO2)N(Cc2cccnc2)C(=O)c2snc(C(N)=O)c2N)cc1 (configuration not stated) | . | . | -3.4 | .
O=C1Nc2ccccc2/C1=C/C(=O)c1cccs1 | 134.3* | -35.1 | 2.8 | 0.6
COc1ccc(C(=O)NC(=O)Nc2cc(C)ccn2)cc1 | 16.6 | 96.8* | 21.9* | 39.5*
COc1ccccc1C1N(c2ccc(Cl)cc2)C(=O)C2CCCN21 (configuration not stated) | 134.3* | -39.4 | 5.2 | 5.4
CCCCCCCC[n+]1cccc2c3ccccc3ccc21 | 28.5 | 87.4* | 1.3 | 37.9*
CCN(CC)c1ccc(-c2nn3c(-c4ccccc4OC)nnc3s2)cc1 | 136.3* | -38.3 | 1.9 | -19.1
COc1ccc(/C(C)=N/Nc2cccc(C(=O)O)c2)cc1OC | 111.5 | -5.2 | 6.6 | -8.9
CCn1c2c(c3cc(Cl)ccc31)CCCC2=O | 103.4 | 4.9 | 64.4* | 14.4
O=C1CC(C(F)(F)F)=NN1 | . | . | 5.6 | .
CN(C)C(=O)CN(c1ccc(F)c(Cl)c1)S(C)(=O)=O | 135.2* | -37.6 | 1.5 | 6.9
O=c1c2c(-c3cccs3)csc2ncn1-n1cccc1 | 135.6* | -40.5 | -4.0 | -6.1
CC(=O)Nc1sc(N/N=C\c2ccc(O)cc2)nc1-c1cccs1 | . | . | -0.7 | .
SMILES | STAT3 act | STAT3 inh | HSP90 refold inh | STAT1 blocker
Cc1ccccc1CNC(=O)c1ccccc1C(=O)O | 101.2 | 2.3 | 16.2* | -4.2
COc1ccccc1CNC(=O)Cn1c(=O)oc2cc(S(=O)(=O)N3CCCC3)ccc21 | . | . | 0.5 | .
CC1=Nc2cc(C(=O)NCc3ccco3)ccc2Sc2ccc(C)cc21 | 133.8* | -44.1 | 5.5 | 5.6
COc1ccc(-c2cc(=O)n(CCC#N)[nH]2)cc1 | 103.1 | -4.9 | 64.6* | -7.3
COc1ccc(-c2cc(C(=O)NC(Cc3cc4ccccc4[nH]3)C(=O)O)c(C)o2)cc1OC (configuration not stated) | 121.6 | -20.1 | 2.4 | -11.1
Cc1ccccc1S(=O)(=O)Cc1ccc(C(=O)N(C)C2CCCCC2)o1 | . | . | 2.2 | .
Cc1ccccc1NC(=O)c1ccc(CN2CCC(Cc3ccccc3)CC2)cc1 | 66.2 | 49.5* | 4.0 | -5.1
CC(=O)c1sc(NC(=O)C2(F)C(F)(F)C(F)(F)C(F)(F)C(F)(F)C2(F)F)nc1C | 54.8 | 58.4* | -0.9 | 37.4*
O=C(Nc1cnc2ccccn2c1=O)c1ccc(Cl)cc1Cl | 42.8 | 70.4* | 14.8 | 40.8*
CN=c1scc(-c2ccco2)n1/N=C/c1ccc(O)c(O)c1 | 110.6 | 1.0 | 16.5* | -0.2
CCOc1ncccc1C(=O)NCCc1ccc(S(N)(=O)=O)cc1 | . | . | 0.9 | .
NCCCNc1nc(N)c([N+](=O)[O-])c(NC2CCCCC2)n1 | . | . | -2.3 | .
CCCCCCCCNc1ncnc2ccccc12 | 26.3 | 88.6* | 1.3 | 28.2
